ChEMBL document CHEMBL2062453, “Lead optimization through VLAK protocol: new annelated pyrrolo-pyrimidine derivatives as antitumor agents” (2012)

Key:
Format in all cases: functional
[1] = test system: SR; experiment: Cytotoxicity against human SR cells assessed as cell growth at 10 uM after 48 hrs by SRB assay relative to control; details: read-out: Activity
Summary of the method: (§1)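 NCI single-dose primary screen across about 60 human tumour lines. Each line was inoculated and preincubated on microtiter plates, then exposed to one concentration of agent for 48 h. Growth is reported as percent growth (G%) of treated cells versus untreated control cells.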

[2] = test system: SF-539; experiment: Cytotoxicity against human SF539 cells assessed as cell growth at 10 uM after 48 hrs by SRB assay relative to control; details: SF-539, 48 h, read-out: Activity
[3] = test system: Malme-3M; experiment: Cytotoxicity against human MALME-3M cells assessed as cell growth at 10 uM after 48 hrs by SRB assay relative to control; details: read-out: Activity
Summary of the method: (§2)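 NCI primary screen of about 60 human tumour lines. Cells inoculated and preincubated, then a single test concentration added and cultures incubated 48 h. Result given as percent growth (G%) of treated versus untreated control cells.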

[4] = test system: IGROV-1; experiment: Cytotoxicity against human IGROV1 cells assessed as cell growth at 10 uM after 48 hrs by SRB assay relative to control; details: IGROV-1, 48 h, read-out: Activity; summary of the method: as §2
[5] = test system: DU-145; experiment: Cytotoxicity against human DU145 cells assessed as cell growth at 10 uM after 48 hrs by SRB assay relative to control; details: DU-145, 48 h, read-out: Activity; summary of the method: as §2
[6] = test system: SF-295; experiment: Cytotoxicity against human SF295 cells assessed as cell growth at 10 uM after 48 hrs by SRB assay relative to control; details: SF-295, 48 h, read-out: Activity
[7] = test system: U-251; experiment: Cytotoxicity against human U251 cells assessed as cell growth at 10 uM after 48 hrs by SRB assay relative to control; details: U-251, 48 h, read-out: Activity; summary of the method: as §1
[8] = test system: EKVX; experiment: Cytotoxicity against human EKVX cells assessed as cell growth at 10 uM after 48 hrs by SRB assay relative to control; details: read-out: Activity; summary of the method: as §2
[9] = test system: M14; experiment: Cytotoxicity against human M14 cells assessed as cell growth at 10 uM after 48 hrs by SRB assay relative to control; details: M14, 48 h, read-out: Activity; summary of the method: as §2
[10] = test system: MCF7; experiment: Cytotoxicity against human MCF7 cells assessed as cell growth at 10 uM after 48 hrs by SRB assay relative to control; details: MCF7, 48 h, read-out: Activity; summary of the method: as §2
[11] = test system: HCT-15; experiment: Cytotoxicity against human HCT15 cells assessed as cell growth at 10 uM after 48 hrs by SRB assay relative to control; details: HCT-15, 48 h, read-out: Activity; summary of the method: as §2
[12] = test system: NCI-H460; experiment: Cytotoxicity against human NCI-H460 cells assessed as cell growth at 10 uM after 48 hrs by SRB assay relative to control; details: NCI-H460, 48 h, read-out: Activity
[13] = test system: UACC-257; experiment: Cytotoxicity against human UACC257 cells assessed as cell growth at 10 uM after 48 hrs by SRB assay relative to control; details: UACC-257, 48 h, read-out: Activity; summary of the method: as §1
[14] = test system: HOP-92; experiment: Cytotoxicity against human HOP92 cells assessed as cell growth at 10 uM after 48 hrs by SRB assay relative to control; details: HOP-92, 48 h, read-out: Activity; summary of the method: as §2
[15] = test system: PC-3; experiment: Cytotoxicity against human PC3 cells assessed as cell growth at 10 uM after 48 hrs by SRB assay relative to control; details: PC-3, 48 h, read-out: Activity
[16] = test system: ACHN; experiment: Cytotoxicity against human ACHN cells assessed as cell growth at 10 uM after 48 hrs by SRB assay relative to control; details: read-out: Activity; summary of the method: as §2
[17] = test system: CCRF-CEM; experiment: Cytotoxicity against human CCRF-CEM cells assessed as cell growth at 10 uM after 48 hrs by SRB assay relative to control; details: read-out: Activity; summary of the method: as §2
[18] = test system: MDA-MB-468; experiment: Cytotoxicity against human MDA-MB-468 cells assessed as cell growth at 10 uM after 48 hrs by SRB assay relative to control; details: MDA-MB-468, 48 h, read-out: Activity
[19] = test system: NCI/ADR-RES; experiment: Cytotoxicity against human NCI/ADR-RES cells assessed as cell growth at 10 uM after 48 hrs by SRB assay relative to control; details: read-out: Activity
[20] = test system: COLO 205; experiment: Cytotoxicity against human COLO205 cells assessed as cell growth at 10 uM after 48 hrs by SRB assay relative to control; details: COLO 205, 48 h, read-out: Activity; summary of the method: as §2
[21] = test system: RXF 393; experiment: Cytotoxicity against human RXF393 cells assessed as cell growth at 10 uM after 48 hrs by SRB assay relative to control; details: RXF 393, 48 h, read-out: Activity
[22] = test system: K562; experiment: Cytotoxicity against human K562 cells assessed as cell growth at 10 uM after 48 hrs by SRB assay relative to control; details: K562, 48 h, read-out: Activity; summary of the method: as §2
[23] = test system: A549; experiment: Cytotoxicity against human A549 cells assessed as cell growth at 10 uM after 48 hrs by SRB assay relative to control; details: A549, 48 h, read-out: Activity; summary of the method: as §2
[24] = test system: 786-0; experiment: Cytotoxicity against human 786-0 cells assessed as cell growth at 10 uM after 48 hrs by SRB assay relative to control; details: 786-0, 48 h, read-out: Activity; summary of the method: as §2
[25] = test system: OVCAR-4; experiment: Cytotoxicity against human OVCAR4 cells assessed as cell growth at 10 uM after 48 hrs by SRB assay relative to control; details: OVCAR-4, 48 h, read-out: Activity
[26] = test system: SNB-75; experiment: Cytotoxicity against human SNB75 cells assessed as cell growth at 10 uM after 48 hrs by SRB assay relative to control; details: SNB-75, 48 h, read-out: Activity
[27] = test system: NCI-H226; experiment: Cytotoxicity against human NCI-H226 cells assessed as cell growth at 10 uM after 48 hrs by SRB assay relative to control; details: NCI-H226, 48 h, read-out: Activity
[28] = test system: KM12; experiment: Cytotoxicity against human KM12 cells assessed as cell growth at 10 uM after 48 hrs by SRB assay relative to control; details: KM12, 48 h, read-out: Activity; summary of the method: as §2
[29] = test system: T47D; experiment: Cytotoxicity against human T47D cells assessed as cell growth at 10 uM after 48 hrs by SRB assay relative to control; details: read-out: Activity; summary of the method: as §1
[30] = test system: LOX IMVI; experiment: Cytotoxicity against human LOXIMVI cells assessed as cell growth at 10 uM after 48 hrs by SRB assay relative to control; details: read-out: Activity; summary of the method: as §2
[31] = test system: SK-MEL-5; experiment: Cytotoxicity against human SK-MEL-5 cells assessed as cell growth at 10 uM after 48 hrs by SRB assay relative to control; details: SK-MEL-5, 48 h, read-out: Activity
[32] = test system: UO-31; experiment: Cytotoxicity against human UO31 cells assessed as cell growth at 10 uM after 48 hrs by SRB assay relative to control; details: UO-31, 48 h, read-out: Activity; summary of the method: as §1
[33] = test system: OVCAR-5; experiment: Cytotoxicity against human OVCAR5 cells assessed as cell growth at 10 uM after 48 hrs by SRB assay relative to control; details: OVCAR-5, 48 h, read-out: Activity
[34] = test system: NCI-H23; experiment: Cytotoxicity against human NCI-H23 cells assessed as cell growth at 10 uM after 48 hrs by SRB assay relative to control; details: NCI-H23, 48 h, read-out: Activity

CCOC(=O)CCCn1c(C)c(C)c2c1N=C(SC)N1CC(=O)N=C21
growth at 10 µM [1]: 119%
growth at 10 µM [2]: 95%
growth at 10 µM [3]: 119%
growth at 10 µM [4]: 98%
growth at 10 µM [5]: 149%
growth at 10 µM [6]: 113%
growth at 10 µM [7]: 105%
growth at 10 µM [8]: 104%
growth at 10 µM [9]: 106%
growth at 10 µM [10]: 96%
growth at 10 µM [11]: 108%
growth at 10 µM [12]: 110%
growth at 10 µM [13]: 111%
growth at 10 µM [14]: 89%
growth at 10 µM [15]: 103%
growth at 10 µM [16]: 110%
growth at 10 µM [17]: 100%
growth at 10 µM [18]: 55%
growth at 10 µM [19]: 112%
growth at 10 µM [20]: 132%
growth at 10 µM [21]: 121%
growth at 10 µM [22]: 94%
growth at 10 µM [23]: 102%
growth at 10 µM [24]: 113%
growth at 10 µM [25]: 100%
growth at 10 µM [26]: 90%
growth at 10 µM [27]: 113%
growth at 10 µM [28]: 154%
growth at 10 µM [29]: 95%
growth at 10 µM [30]: 101%
growth at 10 µM [31]: 100%
growth at 10 µM [32]: 81%
growth at 10 µM [33]: 125%
growth at 10 µM [34]: 117%

CSC1=Nc2c(c(C)c(C)n2CCCC(=O)O)C2=NC(=O)CN12
growth at 10 µM [1]: 122%
growth at 10 µM [2]: 86%
growth at 10 µM [3]: 115%
growth at 10 µM [4]: 101%
growth at 10 µM [5]: 118%
growth at 10 µM [6]: 122%
growth at 10 µM [7]: 107%
growth at 10 µM [8]: 105%
growth at 10 µM [9]: 110%
growth at 10 µM [10]: 95%
growth at 10 µM [11]: 114%
growth at 10 µM [12]: 105%
growth at 10 µM [13]: 120%
growth at 10 µM [14]: 92%
growth at 10 µM [15]: 98%
growth at 10 µM [16]: 108%
growth at 10 µM [17]: 105%
growth at 10 µM [18]: 97%
growth at 10 µM [19]: 114%
growth at 10 µM [20]: 137%
growth at 10 µM [21]: 122%
growth at 10 µM [22]: 93%
growth at 10 µM [23]: 117%
growth at 10 µM [24]: 109%
growth at 10 µM [25]: 104%
growth at 10 µM [26]: 111%
growth at 10 µM [27]: 110%
growth at 10 µM [28]: 112%
growth at 10 µM [29]: 103%
growth at 10 µM [30]: 93%
growth at 10 µM [31]: 101%
growth at 10 µM [32]: 88%
growth at 10 µM [33]: 117%
growth at 10 µM [34]: 109%

CSC1=Nc2c(c(C)c(C)n2CCCC(=O)NCCc2cnc[nH]2)C2=NC(=O)CN12
growth at 10 µM [1]: 126%
growth at 10 µM [2]: 97%
growth at 10 µM [3]: 109%
growth at 10 µM [4]: 94%
growth at 10 µM [5]: 149%
growth at 10 µM [6]: 106%
growth at 10 µM [7]: 101%
growth at 10 µM [8]: 99%
growth at 10 µM [9]: 102%
growth at 10 µM [10]: 94%
growth at 10 µM [11]: 109%
growth at 10 µM [12]: 101%
growth at 10 µM [13]: 114%
growth at 10 µM [14]: 91%
growth at 10 µM [15]: 100%
growth at 10 µM [16]: 112%
growth at 10 µM [17]: 104%
growth at 10 µM [18]: 89%
growth at 10 µM [19]: 110%
growth at 10 µM [20]: 132%
growth at 10 µM [21]: 116%
growth at 10 µM [22]: 100%
growth at 10 µM [23]: 101%
growth at 10 µM [24]: 110%
growth at 10 µM [25]: 93%
growth at 10 µM [26]: 78%
growth at 10 µM [27]: 106%
growth at 10 µM [28]: 171%
growth at 10 µM [29]: 101%
growth at 10 µM [30]: 102%
growth at 10 µM [31]: 101%
growth at 10 µM [32]: 85%
growth at 10 µM [33]: 116%
growth at 10 µM [34]: 103%

COC(=O)C(Cc1cnc[nH]1)NC(=O)CCCn1c(C)c(C)c2c1N=C(SC)N1CC(=O)N=C21 (stereo unspecified)
growth at 10 µM [1]: 118%
growth at 10 µM [2]: 91%
growth at 10 µM [3]: 108%
growth at 10 µM [4]: 95%
growth at 10 µM [5]: 113%
growth at 10 µM [6]: 112%
growth at 10 µM [7]: 96%
growth at 10 µM [8]: 95%
growth at 10 µM [9]: 106%
growth at 10 µM [10]: 92%
growth at 10 µM [11]: 105%
growth at 10 µM [12]: 99%
growth at 10 µM [13]: 107%
growth at 10 µM [14]: 92%
growth at 10 µM [15]: 88%
growth at 10 µM [16]: 113%
growth at 10 µM [17]: 105%
growth at 10 µM [18]: 96%
growth at 10 µM [19]: 110%
growth at 10 µM [20]: 118%
growth at 10 µM [21]: 112%
growth at 10 µM [22]: 97%
growth at 10 µM [23]: 98%
growth at 10 µM [24]: 104%
growth at 10 µM [25]: 90%
growth at 10 µM [26]: 79%
growth at 10 µM [27]: 111%
growth at 10 µM [28]: 106%
growth at 10 µM [29]: 104%
growth at 10 µM [30]: 92%
growth at 10 µM [31]: 98%
growth at 10 µM [32]: 96%
growth at 10 µM [33]: 106%
growth at 10 µM [34]: 109%
